# ChEMBL document CHEMBL1629441, “Synthesis, in vitro and in vivo biological evaluation, and comprehensive understanding of structure-activity relationships of dipeptidyl boronic acid proteasome inhibitors constructed from β-amino acids” (J Med Chem, 2010)
# Tests used:
# [1] = Inhibition of human 20S proteasome chymotrypsin-like activity by fluorimetric assay; details: read-out: IC50
# How it was run: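 Human 20S proteasome preincubated with test compound, then Suc-Leu-Leu-Val-Tyr-AMC hydrolysis monitored 1 h at 37 °C by fluorescence (excitation 360 nm, 465 nm). Buffer pH 7.5: 20 mM Tris, 1 mM DTT, 10% glycerol, 0.02% (w/v) SDS; DMSO 3% (v/v) final. IC50 from five concentrations, each in duplicate; bortezomib standard.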
# BXPC-3 = test: Cytotoxicity against human BxPC3 cells after 72 hrs by MTT assay; assay type: functional, cell-based; details: BXPC-3, 72 h
# How it was run: (§1)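 MTT growth assay: 3000 cells per well seeded, after 24 h exposed to 10 drug concentrations for 72 h, then MTT (5 mg/mL stock) 4 h at 37 °C. Formazan dissolved in DMSO, absorbance at 540 nm. Points in triplicate; IC50 is mean of at least three independent determinations. Cells grown at 37 °C, 5% CO2 with FBS.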
# SW480 = test: Cytotoxicity against human SW480 cells after 72 hrs by MTT assay; assay type: functional, cell-based; details: SW480, 72 h; how it was run: as §1
# A549 = test: Cytotoxicity against human A549 cells after 72 hrs by MTT assay; assay type: functional, cell-based; details: A549, 72 h; how it was run: as §1
# PC-3 = test: Cytotoxicity against human PC3 cells after 72 hrs by MTT assay; assay type: functional, cell-based; details: PC-3, 72 h; how it was run: as §1
# SK-OV-3 = test: Cytotoxicity against human SKOV3 cells after 72 hrs by MTT assay; assay type: functional, cell-based; details: SK-OV-3, 72 h; how it was run: as §1
# HepG2 = test: Cytotoxicity against human HepG2 cells after 72 hrs by MTT assay; assay type: functional, cell-based; details: HepG2, 72 h; how it was run: as §1
# HL-60 = test: Cytotoxicity against human HL60 cells after 72 hrs by MTT assay; assay type: functional, cell-based; details: HL-60, 72 h; how it was run: as §1
# [2] = Cytotoxicity against human RPMI18226 cells after 72 hrs by MTT assay; assay type: functional, cell-based; details: RPMI18226, 72 h; how it was run: as §1
# [3] = Tmax in Sprague-Dawley rat at 1 mg/kg, iv; assay type: ADME, organism-based; set-up: dose 1 mg/kg, route intravenous; details: in vivo
# How it was run: (§2)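 Male SD rats given single 1.0 mg/kg iv bolus of solution (0.5 mg/mL) in 1% ethanol, 1% Tween80, 98% buffered saline. Heparinized blood samples (n = 4) centrifuged 4000 rpm, 5 min, 4 °C; plasma concentrations used to derive PK parameters.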
# [4] = Cmax in Sprague-Dawley rat at 1 mg/kg, iv; assay type: ADME, organism-based; set-up: dose 1 mg/kg, route intravenous; details: in vivo; how it was run: as §2
# [5] = AUC (0-t) in Sprague-Dawley rat at 1 mg/kg, iv; assay type: ADME, organism-based; set-up: dose 1 mg/kg, route intravenous; details: plasma; how it was run: as §2
# [6] = Mean residence time (0-t) in Sprague-Dawley rat at 1 mg/kg, iv; assay type: ADME, organism-based; set-up: dose 1 mg/kg, route intravenous; details: in vivo; how it was run: as §2
# [7] = Terminal half life in Sprague-Dawley rat at 1 mg/kg, iv; assay type: ADME, organism-based; set-up: dose 1 mg/kg, route intravenous; details: in vivo; how it was run: as §2
# [8] = Apparent volume of distribution in Sprague-Dawley rat at 1 mg/kg, iv; assay type: ADME, organism-based; set-up: dose 1 mg/kg, route intravenous; details: in vivo, read-out: Vz; how it was run: as §2
# [9] = Systemic clearance in Sprague-Dawley rat at 1 mg/kg, iv; assay type: ADME, organism-based; set-up: dose 1 mg/kg, route intravenous; details: in vivo; how it was run: as §2
# Rattus norvegicus [10] = test: Toxicity in Sprague-Dawley rat assessed as incidence of mortality at 1 mg/kg, iv after 10 hrs; assay type: organism-based; set-up: dose 1 mg/kg, route intravenous; details: in vivo
# How it was run: (§3)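 Male SD rats dosed once at 1.0 mg/kg, iv bolus or intragastric, during the PK study. Dosing solution 0.5 mg/mL in 1% ethanol, 1% Tween80, 98% buffered saline. Animals observed for death and toxic reactions over 10 h. n = 4 per PK group.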
# Rattus norvegicus [11] = test: Toxicity in Sprague-Dawley rat assessed as incidence of mortality at 1 mg/kg, ig after 10 hrs; assay type: organism-based; set-up: dose 1 mg/kg, route intragastric; details: in vivo, po; how it was run: as §3
structure (smiles),measurement,setting,value
CC(C)C[C@H](NC(=O)CC(NC(=O)c1ccc2ccccc2c1)c1cccc(F)c1)B(O)O (stereo partly drawn),IC50,[1],3.01 nM
same,IC50,BXPC-3,3.54 µM
same,IC50,SW480,2380 nM
same,IC50,A549,2020 nM
same,IC50,PC-3,2990 nM
same,IC50,SK-OV-3,8.77 µM
same,IC50,HepG2,6.99 µM
same,IC50,HL-60,530 nM
same,IC50,[2],330 nM
same,Tmax,[3],1.8 min
same,Cmax,[4],5790 ng/mL
same,AUC(0-t),[5],1710 ng·h/mL
same,MRT last,[6],1.4 h
same,half-life,[7],270 min
same,Vd,[8],3.9 L/kg
same,clearance,[9],9.6 mL/min/kg
same,Activity,Rattus norvegicus [10],Non-toxic
same,Activity,Rattus norvegicus [11],Non-toxic
